Test results reported in ChEMBL document CHEMBL1125823, “2-Phenylindole-linked [2-(aminoalkyl)pyridine]dichloroplatinum(II): complexes with a selective action on estrogen receptor positive mammary tumors” (1991).
Values belong to the compound of their own block, whether it stands above or below them.

Assays:
Mus musculus [1] = species: Mus musculus; assay: Relative tumor weight in treated compared to control mice bearing hormone-dependent transplanted MXT mammary tumors at 8.8mg; format: functional
Mus musculus [2] = species: Mus musculus; assay: Anti-tumor activity in hormone-dependent transplant MXT mammary tumor bearing mice at 8.8 mg (control=388+/-269); format: functional
MCF7 [3] = assay: Effect on Estrogen receptor positive MCF-7 human breast cancer cell proliferation at 1x10E-6M (control = 62.7+/-8.8); format: functional
Outline: (§1)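 MCF-7 cells were kept in MEM with 5% charcoal-treated newborn calf serum and phenol red for 2 weeks, then about 2×10^4 cells were plated per well. Compounds in 0.1% DMF were added 2 days later and renewed on day 4; DMF alone served as control. Coulter cell counts were taken on day 5; mean of six dishes ± SD; % T/C.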

MCF7 [4] = assay: Effect on Estrogen receptor positive MCF-7 human breast cancer cell proliferation at 5x10E-6M (control = 62.7+/-8.8); format: functional; outline: as §1
MCF7 [5] = assay: Effect on Estrogen receptor positive MCF-7 human breast cancer cell proliferation at 5x10E-7M (control = 62.7+/-8.8); format: functional; outline: as §1
MCF7 [6] = assay: Effect on [3H]thymidine incorporation into estrogen receptor positive MCF-7 human breast cancer cells at 5x10E-7M (control=48.6+/-3.6); format: functional, cell-based
Outline: (§2)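 MCF-7 cells in improved MEM with glutamine, gentamycin and 5% newborn calf serum, switched to charcoal-treated serum two weeks ahead; phenol red present; 37 °C, 5% CO2. About 2×10^4 cells plated per well; compound in 0.1% DMF added 2 days later, renewed on day 4; labelled 3 days later with 1 μCi [3H]thymidine per well for 2 h; cpm/dish, mean of six dishes ± SD.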

MCF7 [7] = assay: Effect on [3H]thymidine incorporation into estrogen receptor positive MCF-7 human breast cancer cells at 1x10E-6M (control = 48.6+/-3.6); format: functional
Outline: (§3)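 MCF-7 cells were grown in MEM with charcoal-treated 5% newborn calf serum and phenol red, then treated with compounds in 0.1% DMF (renewed on day 4) alongside DMF controls. They were labeled 3 days later with 1 µCi [³H]thymidine per well for 2 h, and incorporated radioactivity per dish was measured; mean of six dishes ± SD; % T/C.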

MCF7 [8] = assay: Effect on [3H]thymidine incorporation into estrogen receptor positive MCF-7 human breast cancer cells at 5x10E-6M (control = 48.6+/-3.6); format: functional; outline: as §2
[9] = target: T1, Estrogen receptor (Mus musculus) (UniProt O08537+P19785); assay: Uterotrophic effect in mice as relative uterine weight(mg) at 25 ug (control = 14.5+/-2.1); format: functional, tissue-based
T1 sequence (P19785 whole entry, looked up, chain 1 of 2): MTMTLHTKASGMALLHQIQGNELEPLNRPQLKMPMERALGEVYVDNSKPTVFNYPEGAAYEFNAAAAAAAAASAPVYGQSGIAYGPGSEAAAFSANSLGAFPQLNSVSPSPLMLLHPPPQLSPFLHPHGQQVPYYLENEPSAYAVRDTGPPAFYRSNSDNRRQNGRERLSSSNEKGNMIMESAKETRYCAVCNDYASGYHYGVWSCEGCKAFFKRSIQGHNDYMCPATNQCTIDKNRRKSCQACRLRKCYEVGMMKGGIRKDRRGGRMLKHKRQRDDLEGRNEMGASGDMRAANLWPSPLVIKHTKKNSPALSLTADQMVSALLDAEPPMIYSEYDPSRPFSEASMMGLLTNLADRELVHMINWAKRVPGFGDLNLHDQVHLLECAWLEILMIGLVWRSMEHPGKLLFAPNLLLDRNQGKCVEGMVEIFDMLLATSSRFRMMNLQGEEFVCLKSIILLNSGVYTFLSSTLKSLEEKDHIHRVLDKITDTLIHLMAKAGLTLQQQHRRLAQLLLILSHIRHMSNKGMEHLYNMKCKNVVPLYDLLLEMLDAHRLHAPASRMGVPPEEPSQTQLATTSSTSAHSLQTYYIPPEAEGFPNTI
T1 sequence (O08537 whole entry, looked up, chain 2 of 2): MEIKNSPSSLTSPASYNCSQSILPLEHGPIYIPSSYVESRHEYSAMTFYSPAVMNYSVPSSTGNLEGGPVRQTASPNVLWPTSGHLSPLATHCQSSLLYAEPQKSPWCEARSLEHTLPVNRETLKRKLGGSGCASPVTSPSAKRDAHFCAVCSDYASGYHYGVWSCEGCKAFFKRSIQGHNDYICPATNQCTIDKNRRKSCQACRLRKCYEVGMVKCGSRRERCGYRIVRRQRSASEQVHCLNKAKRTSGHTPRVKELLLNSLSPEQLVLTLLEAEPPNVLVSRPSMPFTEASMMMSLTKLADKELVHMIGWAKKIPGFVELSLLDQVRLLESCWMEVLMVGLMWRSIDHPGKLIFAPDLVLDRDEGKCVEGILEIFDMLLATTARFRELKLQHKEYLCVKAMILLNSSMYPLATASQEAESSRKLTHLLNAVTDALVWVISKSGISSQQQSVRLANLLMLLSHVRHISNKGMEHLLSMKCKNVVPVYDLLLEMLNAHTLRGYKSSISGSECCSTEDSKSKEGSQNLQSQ
Outline: (§4)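 Immature mice dosed sc per animal on three consecutive days; vehicle controls. Killed and weighed 24 h after last injection; uteri fixed in Bouin solution 2 h, washed with alcoholic LiCl, dried at 100 °C for 24 h. Relative uterus weight = uterine dry weight (mg)/body weight (g) × 100; mean of 6-10 animals ± SD.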

[10] = target: T1, Estrogen receptor (Mus musculus); assay: Uterotrophic effect in mice as relative uterine weight(mg) at 250 ug (control = 14.5+/-2.1); format: functional, tissue-based; outline: as §4
MCF7 [11] = assay: Effect on Estrogen receptor positive MCF-7 human breast cancer cell proliferation at 1x10E-6M; format: functional; outline: as §1
MCF7 [12] = assay: Effect on Estrogen receptor positive MCF-7 human breast cancer cell proliferation at 5x10E-6M; format: functional; outline: as §1
MCF7 [13] = assay: Effect on Estrogen receptor positive MCF-7 human breast cancer cell proliferation at 5x10E-7M; format: functional; outline: as §1
Mus musculus [14] = species: Mus musculus; assay: Relative tumor weight in treated compared to control mice bearing hormone-dependent transplanted MXT mammary tumors at 20 mg; format: functional, organism-based
[15] = target: T1, Estrogen receptor (Mus musculus); assay: Anti-uterotrophic effect in hormone-dependent transplant MXT bearing mice as relative uterine weight in treated and control mice at 20 mg (control=100+/-24); format: functional
[16] = target: T1, Estrogen receptor (Mus musculus); assay: Anti-uterotrophic effect in mice as relative uterine weight(mg) at 250 ug; format: functional
Outline: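 Immature mice received the compound sc per animal on three consecutive days, alone or with 0.4 µg estrone per animal per day. Uteri were taken 24 h after the last injection, Bouin-fixed, dried at 100 °C for 24 h and weighed. Relative uterus weight = dry weight (mg)/body weight (g) × 100; mean of 6-10 animals ± SD; Mann-Whitney U test.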

Mus musculus [17] = species: Mus musculus; assay: Antitumor activity in hormone-dependent transplant MXT mammary tumor bearing mice at 20 mg (control=197+/-130); format: functional, organism-based
MCF7 [18] = assay: Effect on [3H]thymidine incorporation into estrogen receptor positive MCF-7 human breast cancer cells at 1x10E-6M; format: functional; outline: as §3
MCF7 [19] = assay: Effect on [3H]thymidine incorporation into estrogen receptor positive MCF-7 human breast cancer cells at 5x10E-6M; format: functional; outline: as §2
[20] = target: T1, Estrogen receptor (Mus musculus); assay: Uterotrophic effect in mice as relative uterine weight(mg) at 25 ug (control = […]+/-1.7); format: functional, tissue-based
[21] = target: T1, Estrogen receptor (Mus musculus); assay: Uterotrophic effect in mice as relative uterine weight(mg) at 250 ug (control = […]+/-1.7); format: functional, tissue-based
Mus musculus [22] = species: Mus musculus; assay: Anti-tumor activity in hormone-dependent transplant MXT mammary tumor bearing mice at 20 mg (control=388+/-269); format: functional, organism-based
MCF7 [23] = assay: Effect on Estrogen receptor positive MCF-7 human breast cancer cell proliferation at 1x10E-6M (control = 66.9+/-7.0); format: functional; outline: as §1
MCF7 [24] = assay: Effect on Estrogen receptor positive MCF-7 human breast cancer cell proliferation at 5x10E-6M (control = 66.9+/-7.0); format: functional; outline: as §1
MCF7 [25] = assay: Effect on [3H]thymidine incorporation into estrogen receptor positive MCF-7 human breast cancer cells at 1*10^-6 M (control = 28.2+/-3.0); format: functional; outline: as §3
MCF7 [26] = assay: Effect on [3H]thymidine incorporation into estrogen receptor positive MCF-7 human breast cancer cells at 5x10E-6M (control = 28.2+/-3.0); format: functional; outline: as §2
[27] = target: T1, Estrogen receptor (Mus musculus); assay: Uterotrophic effect in mice as relative uterine weight(mg) at 25 ug (control = 12.3+/-3.7); format: functional, tissue-based; outline: as §4
[28] = target: T1, Estrogen receptor (Mus musculus); assay: Uterotrophic effect in mice as relative uterine weight(mg) at 250 ug (control = 12.3+/-3.7); format: functional, tissue-based; outline: as §4
Mus musculus [29] = species: Mus musculus; assay: Relative tumor weight in treated compared to control mice bearing hormone-dependent transplanted MXT mammary tumors at 1.5 mg; format: functional, organism-based
[30] = target: T1, Estrogen receptor (Mus musculus); assay: Anti-uterotrophic effect in hormone-dependent transplant MXT bearing mice as relative uterine weight in treated and control mice at 1.5 mg; format: functional
Mus musculus [31] = species: Mus musculus; assay: Anti-tumor activity in hormone-dependent transplant MXT mammary tumor bearing mice at 1.5 mg (control=534+/-652); format: functional, organism-based

Compound: CC/C(=C(\c1ccccc1)c1ccc(OCCN(C)C)cc1)c1ccccc1 [TAMOXIFEN]
T/C (Mus musculus [1]): 29%
Tumor weight (Mus musculus [2]): 114 mg

Relative uterus weight [9]: 12.7 mg
Relative uterus weight [10]: 16.3 mg
T/C [15]: 103%
Relative uterus weight [16]: 52.7 mg
Compound: [5-hydroxy-2-(4-hydroxyphenyl)-1-[omega-[(2-pyridylmethyl)amino]hexyl]indole]dichloroplatinum (II) complex
Cell no/dish (MCF7 [3]): 401000
Cell no/dish (MCF7 [4]): 345000
Cell no/dish (MCF7 [5]): 482000
[3H] thymidine cpm/dish (MCF7 [6]): 33400
Activity (MCF7 [7]): 27500
Activity (MCF7 [8]): 16700
T/C (MCF7 [11]): 64%
T/C (MCF7 [12]): 55%
T/C (MCF7 [13]): 77%
T/C (Mus musculus [14]): 40%
Tumor weight (Mus musculus [17]): 80 mg
T/C (MCF7 [18]): 57%
T/C (MCF7 [19]): 34%

Relative uterus weight [20]: 20.2 mg
Relative uterus weight [21]: 35.7 mg
T/C [15]: 104%
Relative uterus weight [16]: 48 mg
Compound: [5-hydroxy-3-methyl-2-(4-hydroxyphenyl)-1-[omega-[(2-pyridylmethyl(1-ethyl))amino]hexyl]indole]dichloroplatinum (II) complex
T/C (Mus musculus [14]): 21%
Tumor weight (Mus musculus [22]): 80 mg

Relative uterus weight [27]: 16.3 mg
Relative uterus weight [28]: 22.1 mg
Relative uterus weight [16]: 46.6 mg
Compound: [5-hydroxy-3-methyl-2-(4-hydroxyphenyl)-1-[omega-[(2-pyridylmethyl)amino]pentyl]indole]dichloroplatinum (II) complex
Cell no/dish (MCF7 [23]): 674000
Cell no/dish (MCF7 [24]): 571000
Activity (MCF7 [25]): 16900
Activity (MCF7 [26]): 15200
T/C (MCF7 [11]): 101%
T/C (MCF7 [12]): 85%
T/C (MCF7 [18]): 60%
T/C (MCF7 [19]): 54%

T/C [30]: 76%
Compound: CISPLATIN
T/C (Mus musculus [29]): 12%
Tumor weight (Mus musculus [31]): 64 mg
